Experimental data reported in ChEMBL document CHEMBL1126990, “Design and synthesis of 18F-labeled neurotoxic analogs of MPTP” (J Med Chem, 1993).

Key:
Mus musculus [1] = species on record: Mus musculus; experiment: Biodistribution of [18F]-radiolabeled compound in the mouse brain after 30 minutes (average uptake in (%injected dose)/(% body weight); type: ADME, organism-based; details: in vivo, 0.5 h
In short: (§1)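 Adult male C57 Black mice (about 20 g), anesthetized with 1 mg sodium pentobarbital ip, given 0.1 mL (~0.05 mCi) tracer via tail vein. Killed by cervical dislocation at set times (5–90 min). Organs sampled, counted, weighed. Injected dose measured against weighed standards, minus residual tail activity. %id/g multiplied by body weight gives normalized uptake. Mean ± SD, N = 3 (N = 2 at 5 min).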

Mus musculus [2] = species on record: Mus musculus; experiment: Biodistribution of [18F]-radiolabeled compound in the mouse bone after 15 minutes (average uptake in (%injected dose)/(% body weight); type: ADME, organism-based, Bone element; details: in vivo, 0.25 h; in short: as §1
Mus musculus [3] = species on record: Mus musculus; experiment: Biodistribution of [18F]-radiolabeled compound in the mouse blood after 90 minutes (average uptake in (%injected dose)/(% body weight); type: ADME, organism-based; details: in vivo, 1.5 h; in short: as §1
Rattus norvegicus = species on record: Rattus norvegicus; experiment: Maximal rate (Vmax) for oxidation by rat liver MAO (results are means of number of separate experiments, n=4) (*p<0.01); type: ADME
In short: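 Rat liver MAO (crude P2 mitochondrial fraction from adult male Wistar rats, in pH 7.4 phosphate buffer) incubated with substrate at 30 μM to 5 mM; colorimetric detection of H2O2 formed. Blanks contained 0.1 mM pargyline. Vmax and Km from linear regression of Lineweaver-Burk plots; means ± SE of n separate experiments; ANOVA with post-hoc Scheffe test.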

Mus musculus [4] = species on record: Mus musculus; experiment: Biodistribution of [18F]-radiolabeled compound in the mouse lung after 30 minutes (average uptake in (%injected dose)/(% body weight); type: ADME, organism-based; details: in vivo, 0.5 h; in short: as §1
Mus musculus [5] = species on record: Mus musculus; experiment: Biodistribution of [18F]-radiolabeled compound in the mouse liver after 15 minutes (average uptake in (%injected dose)/(% body weight); type: ADME, organism-based; details: in vivo, 0.25 h; in short: as §1
Mus musculus [6] = species on record: Mus musculus; experiment: Biodistribution of [18F]-radiolabeled compound in the mouse heart after 60 minutes (average uptake in (%injected dose)/(% body weight); type: ADME, organism-based; details: in vivo, 1 h; in short: as §1
Mus musculus [7] = species on record: Mus musculus; experiment: Biodistribution of [18F]-radiolabeled compound in the mouse bone after 30 minutes (average uptake in (%injected dose)/(% body weight); type: ADME, organism-based, Bone element; details: in vivo, 0.5 h; in short: as §1
Mus musculus [8] = species on record: Mus musculus; experiment: Biodistribution of [18F]-radiolabeled compound in the mouse liver after 90 minutes (average uptake in (%injected dose)/(% body weight); type: ADME, organism-based; details: in vivo, 1.5 h; in short: as §1
Mus musculus [9] = species on record: Mus musculus; experiment: Biodistribution of [18F]-radiolabeled compound in the mouse spleen after 5 minutes (average uptake in (%injected dose)/(% body weight); type: ADME, organism-based; details: in vivo; in short: as §1
Mus musculus [10] = species on record: Mus musculus; experiment: Biodistribution of [18F]-radiolabeled compound in the mouse lung after 15 minutes (average uptake in (%injected dose)/(% body weight); type: ADME, organism-based; details: in vivo, 0.25 h; in short: as §1
Mus musculus [11] = species on record: Mus musculus; experiment: Biodistribution of [18F]-radiolabeled compound in the mouse muscle after 15 minutes (average uptake in (%injected dose)/(% body weight); type: ADME, organism-based, Muscle tissue; details: in vivo, 0.25 h; in short: as §1
Mus musculus [12] = species on record: Mus musculus; experiment: Biodistribution of [18F]-radiolabeled compound in the mouse intestine after 90 minutes (average uptake in (%injected dose)/(% body weight); type: ADME, organism-based; details: in vivo, 1.5 h; in short: as §1
Mus musculus [13] = species on record: Mus musculus; experiment: Biodistribution of [18F]-radiolabeled compound in the mouse kidney after 60 minutes (average uptake in (%injected dose)/(% body weight); type: ADME, organism-based; details: in vivo, 1 h; in short: as §1
Mus musculus [14] = species on record: Mus musculus; experiment: Biodistribution of [18F]-radiolabeled compound in the mouse kidney after 30 minutes (average uptake in (%injected dose)/(% body weight); type: ADME, organism-based; details: in vivo, 0.5 h; in short: as §1
Mus musculus [15] = species on record: Mus musculus; experiment: Biodistribution of [18F]-radiolabeled compound in the mouse spleen after 30 minutes (average uptake in (%injected dose)/(% body weight); type: ADME, organism-based; details: in vivo, 0.5 h; in short: as §1
Mus musculus [16] = species on record: Mus musculus; experiment: Biodistribution of [18F]-radiolabeled compound in the mouse intestine after 60 minutes (average uptake in (%injected dose)/(% body weight); type: ADME, organism-based; details: in vivo, 1 h; in short: as §1
Mus musculus [17] = species on record: Mus musculus; experiment: Biodistribution of [18F]-radiolabeled compound in the mouse muscle after 60 minutes (average uptake in (%injected dose)/(% body weight); type: ADME, organism-based, Muscle tissue; details: in vivo, 1 h; in short: as §1
Mus musculus [18] = species on record: Mus musculus; experiment: Biodistribution of [18F]-radiolabeled compound in the mouse blood after 15 minutes (average uptake in (%injected dose)/(% body weight); type: ADME, organism-based; details: in vivo, 0.25 h; in short: as §1
Mus musculus [19] = species on record: Mus musculus; experiment: Biodistribution of [18F]-radiolabeled compound in the mouse intestine after 15 minutes (average uptake in (%injected dose)/(% body weight); type: ADME, organism-based; details: in vivo, 0.25 h; in short: as §1
Mus musculus [20] = species on record: Mus musculus; experiment: Biodistribution of [18F]-radiolabeled compound in the mouse bone after 90 minutes (average uptake in (%injected dose)/(% body weight); type: ADME, organism-based, Bone element; details: in vivo, 1.5 h; in short: as §1
Mus musculus [21] = species on record: Mus musculus; experiment: Biodistribution of [18F]-radiolabeled compound in the mouse lung after 60 minutes (average uptake in (%injected dose)/(% body weight); type: ADME, organism-based; details: in vivo, 1 h; in short: as §1
Mus musculus [22] = species on record: Mus musculus; experiment: Biodistribution of [18F]-radiolabeled compound in the mouse blood after 30 minutes (average uptake in (%injected dose)/(% body weight); type: ADME, organism-based; details: in vivo, 0.5 h; in short: as §1
Mus musculus [23] = species on record: Mus musculus; experiment: Biodistribution of [18F]-radiolabeled compound in the mouse brain after 15 minutes (average uptake in (%injected dose)/(% body weight); type: ADME, organism-based; details: in vivo, 0.25 h; in short: as §1
Mus musculus [24] = species on record: Mus musculus; experiment: Biodistribution of [18F]-radiolabeled compound in the mouse muscle after 5 minutes (average uptake in (%injected dose)/(% body weight); type: ADME, organism-based, Muscle tissue; details: in vivo; in short: as §1
Mus musculus [25] = species on record: Mus musculus; experiment: Biodistribution of [18F]-radiolabeled compound in the mouse kidney after 5 minutes (average uptake in (%injected dose)/(% body weight); type: ADME, organism-based; details: in vivo; in short: as §1
Mus musculus [26] = species on record: Mus musculus; experiment: Biodistribution of [18F]-radiolabeled compound in the mouse lung after 5 minutes (average uptake in (%injected dose)/(% body weight); type: ADME, organism-based; details: in vivo; in short: as §1

## CN1CC=C(c2ccccc2CF)CC1
Mus musculus [1]
  Time: 0.68 min
Mus musculus [2]
  Time: 1.58 min
Mus musculus [3]
  Time: 0.25 min
Rattus norvegicus
  Vmax: 609 nM hr-1 (mg of protein)-1
Mus musculus [4]
  Time: 2.54 min
Mus musculus [5]
  Time: 2.33 min
Mus musculus [6]
  Time: 1.88 min
Mus musculus [7]
  Time: 1.91 min
Mus musculus [8]
  Time: 0.778 min
Mus musculus [9]
  Time: 1.37 min
Mus musculus [10]
  Time: 3.83 min
Mus musculus [11]
  Time: 0.54 min
Mus musculus [12]
  Time: 2.32 min
Mus musculus [13]
  Time: 0.94 min
Mus musculus [14]
  Time: 1.36 min
Mus musculus [15]
  Time: 1.04 min
Mus musculus [16]
  Time: 0.88 min
Mus musculus [17]
  Time: 0.3 min
Mus musculus [18]
  Time: 0.66 min
Mus musculus [19]
  Time: 1.99 min
Mus musculus [20]
  Time: 3.32 min
Mus musculus [21]
  Time: 1.6 min
Mus musculus [22]
  Time: 0.4 min
Mus musculus [23]
  Time: 0.82 min
Mus musculus [24]
  Time: 0.61 min
Mus musculus [25]
  Time: 4.04 min
Mus musculus [26]
  Time: 6.33 min
